Laboratory results from ChEMBL document CHEMBL1806379, “Efficient synthesis of antifungal active 9-substituted-3-aryl-5H,13aH-quinolino[3,2-f][1,2,4]triazolo[4,3-b][1,2,4]triazepines in ionic liquids” (2011).

Key:
Format in all cases: functional
Rhizopus [1] = assay: Antifungal activity against Rhizopus sp. at 1000 ug after 24 hrs by paper disc technique; conditions: read-out: IZ
Outline: (§1)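 Potato dextrose agar plates: sterilized base layer overlaid with seeded medium (cooled to 40 °C, spore suspension from ten-day cultures of A. niger, A. flavus, P. notatum and Rhizopus species added), chilled before use. Disc diffusion, incubation at 28 °C; zone read after 24 h from disc centre. I% = (C − T)/C × 100 (C, zone diameter in check; […]). Fluconazole (500 and 1000 µg/ml) as standard.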

Aspergillus flavus [2] = assay: Antifungal activity against Aspergillus flavus at 500 ug after 24 hrs by paper disc technique; conditions: read-out: IZ; outline: as §1
Aspergillus niger [3] = assay: Antifungal activity against Aspergillus niger at 1000 ug after 24 hrs by paper disc technique relative to control; outline: as §1
Rhizopus [4] = assay: Antifungal activity against Rhizopus sp. at 1000 ug after 24 hrs by paper disc technique relative to control; outline: as §1
Rhizopus [5] = assay: Antifungal activity against Rhizopus sp. at 500 ug after 24 hrs by paper disc technique relative to control; outline: as §1
Aspergillus niger [6] = assay: Antifungal activity against Aspergillus niger at 1000 ug after 24 hrs by paper disc technique; conditions: read-out: IZ; outline: as §1
Aspergillus niger [7] = assay: Antifungal activity against Aspergillus niger at 500 ug after 24 hrs by paper disc technique; conditions: read-out: IZ; outline: as §1
Aspergillus flavus [8] = assay: Antifungal activity against Aspergillus flavus at 1000 ug after 24 hrs by paper disc technique relative to control; outline: as §1
Aspergillus flavus [9] = assay: Antifungal activity against Aspergillus flavus at 1000 ug after 24 hrs by paper disc technique; conditions: read-out: IZ; outline: as §1
Aspergillus flavus [10] = assay: Antifungal activity against Aspergillus flavus at 500 ug after 24 hrs by paper disc technique relative to control; outline: as §1
Aspergillus niger [11] = assay: Antifungal activity against Aspergillus niger at 500 ug after 24 hrs by paper disc technique relative to control; outline: as §1
Penicillium chrysogenum [12] = assay: Antifungal activity against Penicillium notatum sp. at 500 ug after 24 hrs by paper disc technique; conditions: read-out: IZ; outline: as §1
Penicillium chrysogenum [13] = assay: Antifungal activity against Penicillium notatum sp. at 500 ug after 24 hrs by paper disc technique relative to control; outline: as §1
Penicillium chrysogenum [14] = assay: Antifungal activity against Penicillium notatum sp. at 1000 ug after 24 hrs by paper disc technique; conditions: read-out: IZ; outline: as §1
Penicillium chrysogenum [15] = assay: Antifungal activity against Penicillium notatum sp. at 1000 ug after 24 hrs by paper disc technique relative to control; outline: as §1
Rhizopus [16] = assay: Antifungal activity against Rhizopus sp. at 500 ug after 24 hrs by paper disc technique; conditions: read-out: IZ; outline: as §1

SMILES | zone of inhibition at 1000 µg/disc (Rhizopus [1]) | zone of inhibition at 500 µg/disc (Aspergillus flavus [2]) | Activity (Aspergillus niger [3]) | Activity (Rhizopus [4]) | Activity (Rhizopus [5]) | zone of inhibition at 1000 µg/disc (Aspergillus niger [6]) | zone of inhibition at 500 µg/disc (Aspergillus niger [7]) | Activity (Aspergillus flavus [8]) | zone of inhibition at 1000 µg/disc (Aspergillus flavus [9]) | Activity (Aspergillus flavus [10]) | Activity (Aspergillus niger [11]) | zone of inhibition at 500 µg/disc (Penicillium chrysogenum [12]) | Activity (Penicillium chrysogenum [13]) | zone of inhibition at 1000 µg/disc (Penicillium chrysogenum [14]) | Activity (Penicillium chrysogenum [15]) | zone of inhibition at 500 µg/disc (Rhizopus [16])
C1=Nn2c(nnc2-c2ccccc2)Nc2nc3ccccc3cc21 | 30 mm | 32 mm | 71.66% | 50% | 50% | 43 mm | 39 mm | 70% | 45 mm | 53.33% | 53.33% | 44 mm | 73.33% | 54 mm | 90% | 30 mm
O=[N+]([O-])c1ccc(-c2nnc3n2N=Cc2cc4ccccc4nc2N3)cc1 | 26 mm | 36 mm | 63.33% | 43.33% | 41.66% | 38 mm | 22 mm | 60% | 36 mm | 60% | 33.33% | 43 mm | 71.66% | 52 mm | 86.66% | 25 mm
Cc1ccc2nc3c(cc2c1)C=Nn1c(nnc1-c1ccccc1Cl)N3 | 32 mm | 42 mm | 71.66% | 53.33% | 46.66% | 43 mm | 24 mm | 53.33% | 32 mm | 70.66% | 40% | 44 mm | 73.33% | 42 mm | 70% | 28 mm
Cc1ccc2nc3c(cc2c1)C=Nn1c(nnc1-c1ccc([N+](=O)[O-])cc1)N3 | 30 mm | 43 mm | 66.66% | 50% | 33.33% | 40 mm | 34 mm | 81.66% | 49 mm | 71.66% | 56.66% | 48 mm | 80% | 42 mm | 70% | 20 mm
OC(Cn1cncn1)(Cn1cncn1)c1ccc(F)cc1F [FLUCONAZOLE] | 42 mm | 35 mm | 80% | 70% | 63.33% | 48 mm | 42 mm | 70% | 42 mm | 58.33% | 70% | 52 mm | 86.66% | 54 mm | 90% | 38 mm
